Experimental data from ChEMBL document CHEMBL4665803, “Discovery of Covalent Inhibitors Targeting the Transcriptional Enhanced Associate Domain Central Pocket” (J Med Chem, 2020).
Active and inactive are the calls of the source. The rule behind the calls is not given here.

Assays:
[1] = target: T1, Transcriptional enhancer factor TEF-3 (Homo sapiens, UniProt Q15561); test: Inhibition of FITC-labeled palmitate tracer binding to N-terminal His6-tagged human TEAD4 (217 to 434 residues) expressed in Escherichia coli BL21-CodonPlus (DE3)-RIPL cells preincubated for 10 mins followed by FITC-labeled palmitate tracer addition and measured after 1 hr by fluorescence assay
Procedure, shortened: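 FP competition in 25 mM HEPES, 150 mM NaCl, pH 6.5: serially diluted compound preincubated 10 min at room temperature with nonacylated hTEAD4, then FITC-palmitate tracer added (final 50 nM protein, 10 nM tracer); shaken 1 h at room temperature, FP at Ex/Em 485/535 nm. Tracer Kd from saturation binding.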

[2] = target: T1, Transcriptional enhancer factor TEF-3; test: Inhibition of CPM binding to N-terminal His6-tagged human TEAD4 (217 to 434 residues) expressed in Escherichia coli BL21-CodonPlus (DE3)-RIPL cells preincubated for 10 mins followed by CPM addition and measured after 1 hr by fluorescence assay; conditions: for inhibition: time 70.0 min
[3] = target: T1, Transcriptional enhancer factor TEF-3; test: Inhibition of CPM binding to N-terminal His6-tagged human TEAD4 (217 to 434 residues) expressed in Escherichia coli BL21-CodonPlus (DE3)-RIPL cells at 12.5 uM preincubated for 10 mins followed by CPM addition and measured after 1 hr by fluorescence assay relative to control; conditions: time 70.0 min
[4] = target: T1, Transcriptional enhancer factor TEF-3; test: Binding affinity to nonacylated N-terminal His6-tagged human TEAD4 (217 to 434 residues) expressed in Escherichia coli BL21-CodonPlus (DE3)-RIPL cells at 8 equiv after 1 hr by ESI-MS spectrophotometric analysis
Procedure, shortened: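 Whole-protein ESI–MS: 1 μM hTEAD4 incubated 1 h at room temperature with 8 equiv compound in 25 mM HEPES, 150 mM NaCl, pH 6.5; centrifuged, injected via online desalting column to UPLC-MS; masses deconvoluted to detect adducts.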

[5] = target: T1, Transcriptional enhancer factor TEF-3; test: Binding affinity to nonacylated N-terminal His6-tagged human TEAD4 (217 to 434 residues) expressed in Escherichia coli BL21-CodonPlus (DE3)-RIPL cells assessed as melting temperature at 80 uM after 10 mins by SYPRO orange dye-based differential scanning fluorimetry method (reference value: 41 degreeC)
[6] = target: T1, Transcriptional enhancer factor TEF-3; test: Binding affinity to nonacylated N-terminal His6-tagged human TEAD4 (217 to 434 residues) expressed in Escherichia coli BL21-CodonPlus (DE3)-RIPL cells assessed as inhibition of protein-FAM-YAP (50 to 100 residues) interaction preincubated for 10 mins followed by FAM YAP addition and measured after 1 hr by fluorescence assay
Procedure, shortened: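 FP competition in PBS pH 7.5: serially diluted compound preincubated 10 min at room temperature with TEAD4 protein, then FAM-YAP50–100 added; shaken 1 h at room temperature, FP read at Ex/Em 485/535 nm. Final FAM/protein: nonacylated hTEAD4 2 nM/5 nM; acylated hTEAD4 3 nM/15 nM. Compound stocks 10 mM in DMSO. IC50 from curve fitting.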

[7] = target: T1, Transcriptional enhancer factor TEF-3; test: Inhibition of TEAD4 in HEK293 cells assessed as reduction in ANKRD1 mRNA expression at 1 uM measured after 6 hrs by SYBR green dye based RT-PCR analysis relative to control; assay type: cell-based
Procedure, shortened: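 HEK293 cells treated with DMSO or compound for 6 h; ANKRD1 mRNA measured by RT-qPCR relative to the DMSO control.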

[8] = target: Transcriptional enhancer factor TEF-3 (Mus musculus) (UniProt Q62296); test: Binding affinity to nonacylated mouse TEAD4 at 0.5 mM by 1H-15N HSQC spectra analysis
Procedure, shortened: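 1H–15N HSQC of 13C/15N-labeled mTEAD4, deacylated with hydroxylamine; spectra with DMSO or compound (0.5 mM) recorded at 37 °C on a 600 MHz cryoprobe instrument in 20 mM HEPES pH 7.3, 150 mM NaCl, 1 mM DTT; spectra overlaid.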

[9] = target: T1, Transcriptional enhancer factor TEF-3; test: Selectivity ratio of apparent IC50 for inhibition of CPM binding to N-terminal His6-tagged human TEAD4 (217 to 434 residues) expressed in Escherichia coli BL21-CodonPlus (DE3)-RIPL cells to IC50 for inhibition of FITC-labeled palmitate tracer binding to N-terminal His6-tagged human TEAD4 (217 to 434 residues) expressed in Escherichia coli BL21-CodonPlus (DE3)-RIPL cells

T1 sequence (Q15561 whole entry, the tested form may be a part): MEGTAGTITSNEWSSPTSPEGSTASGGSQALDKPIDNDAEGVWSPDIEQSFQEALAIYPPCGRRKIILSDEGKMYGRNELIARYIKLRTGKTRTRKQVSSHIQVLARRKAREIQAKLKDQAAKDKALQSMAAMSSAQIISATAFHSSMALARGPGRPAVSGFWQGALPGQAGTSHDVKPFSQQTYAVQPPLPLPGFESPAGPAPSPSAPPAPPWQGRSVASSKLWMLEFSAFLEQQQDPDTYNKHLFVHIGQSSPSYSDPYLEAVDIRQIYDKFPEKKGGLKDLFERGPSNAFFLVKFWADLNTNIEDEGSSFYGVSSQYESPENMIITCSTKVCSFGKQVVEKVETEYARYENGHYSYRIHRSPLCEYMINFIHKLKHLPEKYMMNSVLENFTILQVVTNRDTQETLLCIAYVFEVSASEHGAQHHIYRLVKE
Sequence of Transcriptional enhancer factor TEF-3 (Mus musculus) (Q62296 whole entry): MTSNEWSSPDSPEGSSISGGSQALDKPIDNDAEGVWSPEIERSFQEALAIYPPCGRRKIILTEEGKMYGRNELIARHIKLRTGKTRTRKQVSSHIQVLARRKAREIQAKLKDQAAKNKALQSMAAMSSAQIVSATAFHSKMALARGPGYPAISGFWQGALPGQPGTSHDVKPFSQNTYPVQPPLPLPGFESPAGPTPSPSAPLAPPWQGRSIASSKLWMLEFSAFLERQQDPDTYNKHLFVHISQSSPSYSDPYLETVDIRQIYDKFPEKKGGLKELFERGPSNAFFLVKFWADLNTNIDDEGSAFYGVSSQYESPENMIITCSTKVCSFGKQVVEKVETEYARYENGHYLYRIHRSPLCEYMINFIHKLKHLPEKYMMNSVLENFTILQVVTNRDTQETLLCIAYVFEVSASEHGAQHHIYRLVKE

SMILES	IC50 [1]	IC50 ([2]; read-out: IC50(app))	inhibition [3]	also measured
O=c1cc(CO)oc(C(Nc2ccccn2)c2ccccc2)c1O (configuration not stated)	0.3 µM	3.1 µM	> 50%	–
O=c1cc(CO)oc(C(Nc2ccccc2)c2ccc3ccccc3c2)c1O (configuration not stated)	0.2 µM	1.1 µM	> 50%	–
CCCCCCCCCCCCCCCC(=O)O	–	–	–	inhibition [2]: Dose-dependent effect
O=c1cc(CO)oc(C(Nc2ccccc2)c2ccccc2F)c1O (configuration not stated)	0.1 µM	0.7 µM	> 50%	–
O=c1cc(CO)oc(C(Nc2ccccc2)c2ccccn2)c1O (configuration not stated)	0.5 µM	18.9 µM	> 50%	–
O=C(CCl)c1ccccc1Nc1cccc(C(F)(F)F)c1	14.1 µM	0.8 µM	–	inhibition [2]: Dose-dependent effect
CSCC[C@H](NCc1oc(CO)cc(=O)c1O)C(=O)O	–	–	< 50%	IC50 ([2]; read-out: IC50): > 100 µM
NC(=O)c1ccc(NC(c2ccccn2)c2oc(CO)cc(=O)c2O)cc1 (configuration not stated)	1.1 µM	9.2 µM	> 50%	–
O=c1cc(CO)oc(C(Nc2ccccn2)c2ccccc2F)c1O (configuration not stated)	0.3 µM	3.2 µM	> 50%	IC50 ([2]; read-out: IC50): 3.2 µM
O=c1cc(CO)oc(C(Nc2ccccc2)C2CCCCC2)c1O (configuration not stated)	22.6 µM	> 100 µM	> 50%	–
NC(=O)c1ccc(C(Nc2ccccc2)c2oc(CO)cc(=O)c2O)cc1 (configuration not stated)	0.3 µM	1.5 µM	> 50%	–
O=c1cc(CO)oc(C(Nc2cccc(F)c2)c2ccccc2)c1O (configuration not stated)	0.2 µM	1.5 µM	> 50%	–
O=c1cc(CO)oc(C(Nc2cccc(F)c2)c2ccccn2)c1O (configuration not stated)	–	–	> 50%	IC50 ([2]; read-out: IC50): 8.7 µM
CC(C)c1ccc(C(Nc2ccccc2)c2oc(CO)cc(=O)c2O)cc1 (configuration not stated)	0.2 µM	1 µM	> 50%	–
COc1c(C(Nc2ccccc2)c2ccccc2)oc(CO)cc1=O (configuration not stated)	41.6 µM	> 100 µM	< 50%	Activity [4]: inactive; Tm [5]: 41 °C; IC50 [6]: 9.5 µM; inhibition [7]: inactive; Activity [8]: inactive; Ratio IC50 [9]: > 200
O=c1cc(CO)oc(C(Nc2nccs2)c2ccccc2)c1O (configuration not stated)	5.6 µM	53.4 µM	> 50%	Tm [5]: 41 °C
O=C(O)c1ccccc1Nc1cccc(C(F)(F)F)c1	–	–	–	inhibition [2]: Dose-dependent effect
CC(C)NC(c1ccccc1)c1oc(CO)cc(=O)c1O (configuration not stated)	1.5 µM	16.8 µM	> 50%	–
O=C(O)c1cccnc1Nc1cccc(C(F)(F)F)c1 [NIFLUMIC ACID]	5.9 µM	41.9 µM	–	inhibition [2]: Dose-dependent effect

SMILES	IC50 [1]	IC50 ([2]; read-out: IC50(app))	inhibition [3]	also measured
O=c1cc(CO)oc(CN2CCN(c3ccccn3)CC2)c1O	–	–	< 50%	IC50 ([2]; read-out: IC50): > 100 µM
COc1c(C(Nc2ccccn2)c2ccccc2F)oc(CO)cc1=O (configuration not stated)	49.9 µM	> 100 µM	< 50%	Ratio IC50 [9]: > 200
O=c1cc(CO)oc(C(Nc2ccccn2)c2cccnc2)c1O (configuration not stated)	14.7 µM	> 100 µM	> 50%	–
O=c1cc(CO)oc(C(c2ccccc2)N2Cc3ccccc3C2)c1O (configuration not stated)	0.9 µM	13.2 µM	> 50%	–
O=c1cc(CO)oc(C(Nc2ccccc2)c2ccc(F)cc2)c1O (configuration not stated)	0.3 µM	1.9 µM	> 50%	–
Cc1ccnc(NC(c2ccccc2)c2oc(CO)cc(=O)c2O)c1 (configuration not stated)	0.3 µM	2.4 µM	> 50%	–
Cc1ccc(C(Nc2ccccc2)c2oc(CO)cc(=O)c2O)cc1 (configuration not stated)	0.2 µM	1.3 µM	> 50%	–
O=c1cc(CO)oc(C(Nc2ncccn2)c2ccccc2)c1O (configuration not stated)	13.4 µM	> 100 µM	> 50%	–
O=c1cc(CO)oc(CNc2ccccc2)c1O	36.4 µM	> 100 µM	> 50%	–
O=c1cc(CO)oc(C(Nc2nc3ccccc3[nH]2)c2ccccc2)c1O (configuration not stated)	6.4 µM	> 100 µM	> 50%	–
O=c1cc(CO)oc(C(Nc2nccs2)c2ccc(F)cc2)c1O (configuration not stated)	–	–	> 50%	IC50 ([2]; read-out: IC50): 43.1 µM
O=c1cc(CO)oc(C(Nc2ccccn2)c2ccccn2)c1O (configuration not stated)	16 µM	> 100 µM	> 50%	–
CCOC(=O)C1CCCN(Cc2oc(CO)cc(=O)c2O)C1 (configuration not stated)	–	–	< 50%	IC50 ([2]; read-out: IC50): > 100 µM
NC(=O)c1ccc(NC(c2ccccc2)c2oc(CO)cc(=O)c2O)cc1 (configuration not stated)	0.3 µM	1.7 µM	> 50%	–
O=c1cc(CO)oc(C(Nc2ccccn2)c2ccc(Br)cc2)c1O (configuration not stated)	0.4 µM	3.7 µM	> 50%	Tm [5]: 39 °C
O=c1cc(CO)oc(C(Nc2ccccc2)c2ccc(Br)cc2)c1O (configuration not stated)	0.2 µM	1.2 µM	> 50%	–
O=c1cc(CO)oc(C(NCc2ccccc2)c2ccccc2)c1O (configuration not stated)	0.4 µM	4 µM	> 50%	–
CC(C)C(Nc1ccccc1)c1oc(CO)cc(=O)c1O (configuration not stated)	38.1 µM	> 100 µM	> 50%	–
